Assay outcomes as filed in PubChem.
An excerpt weighted towards active compounds, which were near 0.77% of everything screened.
hIAP activ: human IAP activation; P09923; AID 2524; purified human IAP, CDP-Star luminescence, 30 min; hits give high values; 1 = vehicle-only enzyme, 0 = enzyme-free background; activation factor at 10 µM; 0.16% of 330,000 active;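 active means activation factor of the enzyme at least 2-fold when tested at 20 µM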
Target sequence (P09923 whole entry, looked up): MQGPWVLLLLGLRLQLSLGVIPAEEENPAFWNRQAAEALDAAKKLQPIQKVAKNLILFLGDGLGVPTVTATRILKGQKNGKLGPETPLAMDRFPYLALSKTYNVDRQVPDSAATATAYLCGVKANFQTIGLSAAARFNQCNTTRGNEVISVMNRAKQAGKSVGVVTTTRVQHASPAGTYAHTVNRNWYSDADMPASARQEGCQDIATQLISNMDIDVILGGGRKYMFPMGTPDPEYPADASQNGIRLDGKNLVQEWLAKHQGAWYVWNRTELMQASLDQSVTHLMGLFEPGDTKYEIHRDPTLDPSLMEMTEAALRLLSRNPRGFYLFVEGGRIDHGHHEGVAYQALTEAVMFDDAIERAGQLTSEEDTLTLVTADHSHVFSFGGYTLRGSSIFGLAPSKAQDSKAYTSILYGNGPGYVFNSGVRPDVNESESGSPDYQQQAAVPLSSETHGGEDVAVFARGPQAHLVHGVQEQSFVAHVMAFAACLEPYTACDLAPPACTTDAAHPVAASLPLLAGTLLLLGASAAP
hIAP inh: blocks human intestinal alkaline phosphatase | purified IAP, CDP-Star luminescence, 30 min | inhibition, % at 10 µM | 0.12% of 330,000 active;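 active means inhibition reaching a set limit with compound at 10 µM in the primary screen, cut at about 35% in these data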
mIAP inh: blocks mouse intestinal alkaline phosphatase; purified mouse IAP, CDP-Star luminescence, 30 min; inhibition, % at 10 µM; 0.2% of 330,000 active;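 active means inhibition of at least 40% at 10 µM in the primary screen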
mIAP activ: increases mouse intestinal alkaline phosphatase activity. muIAP, CDP-Star luminescence, 30 min; hits give high values; 1 = vehicle-only enzyme signal, 0 = enzyme-free wells. activation factor at 10 µM. 0.24% of 330,000 active. AID 2805;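 active means activation factor of at least 2 at 20 µM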
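System: mouse IAP enzyme. Reagent: CDP-Star chemiluminescent phosphatase substrate. Benchmarks: DMSO wells, no-enzyme wells. Times: 30 min enzyme-substrate-compound incubation at room temperature. Detection: luminescence from enzymatic CDP-Star hydrolysis. Doses: test compounds delivered from DMSO solution.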
bIAP inh: intestinal alkaline phosphatase (bovine) inhibition; purified bovine IAP, CDP-star luminescence, 30 min; inhibition, % at 20 µM; 190,000 tested, under 10 active; AID 1019;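 active means over 50% inhibition of intestinal alkaline phosphatase at 20 µM in the single-dose screen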
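test system = bovine IAP enzyme | medium = DEA buffer 100 mM, pH 9.8, with MgCl2 1.0 mM, ZnCl2 0.02 mM | detection = luminescence | dosing = single compound dose of 20 µM, 2% DMSO final | incubation = 30 min reaction at room temperature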
bIAP act: increases bovine intestinal alkaline phosphatase activity | AID 1016 | purified bovine IAP, CDP-star luminescence, 30 min; hits give high values; fold of DMSO-control signal, blank-subtracted | activation factor at 20 µM | 0.17% of 200,000 active;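 active means activation factor of 2 or more at 20 µM, a signal rise over negative controls twice the positive control's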
Of the large screens only hits and unclear results are named; the others gave an inactive call.

CSc1cccc(NC(=O)C2CCCN(S(=O)(=O)c3ccc(F)cc3)C2)c1 (stereo unspecified)	none
NC1=NC2(CCCCC2)N=C(Nc2ccc(Br)cc2)N1	mIAP activ 4.27
S=C(NCCN(C1CCCCC1)C1CCCC1)Nc1cccc(Cl)c1	mIAP activ 2.02 (no result: bIAP inh, bIAP act)
Cc1ccc(NC(=O)N/C=C/c2ccccc2)cc1	mIAP activ 2.23
CCCOc1ccc(C(=O)NNC(=S)NC(=O)c2ccccc2)cc1	none (no result: bIAP inh, bIAP act)
CCOc1ccc(OCC)c(NC(=O)Nc2ccc3c(c2)N(C)C(=O)CS3)c1	mIAP activ 2.38
Cc1cc(C)cc(NC(=S)NC2CC3CCCC(C2)N3C2CC2)c1 (stereo unspecified)	mIAP activ 2.31
O=C(NCc1ccncc1)c1cn(-c2ccccc2)nc1-c1cccnc1	none
CC1CCCC(NC(=S)Nc2cccc(S(=O)(=O)N(C)C)c2)C1C (stereo unspecified)	mIAP activ 4.9
CCn1nccc1C(=O)Nc1ccc(C(=O)OC(C)C)cc1	none (no result: bIAP inh, bIAP act)
CCc1cc(=O)[nH]c(-n2[nH]c(-c3ccccc3)cc2=O)n1	none
Cc1ccc(O)c(-c2cc(C(=O)NCc3ccncc3)[nH]n2)c1	bIAP act 2.1
O=C(NCc1ccccc1)C(=O)Nc1nc(-c2ccccc2)cs1	none (no result: bIAP inh, bIAP act)
CCCCOc1ccc(C(=O)NNC(=S)NC(=O)CC)cc1	none (no result: hIAP activ, hIAP inh, mIAP inh, mIAP activ)
CCCn1nc(C(=O)NNC(=O)c2cccc(C)c2)c2ccccc2c1=O	none (no result: bIAP inh, bIAP act)
CCOC(=O)c1ccccc1NC(=O)COC(=O)CSc1ccccc1	none (no result: bIAP inh, bIAP act)
Cc1ccc(NC(=O)C(Cc2ccccc2)n2cccc2)cc1 (stereo unspecified)	none (no result: bIAP inh, bIAP act)
CC(C)Cn1c(SCC(=O)N2CCOCC2)nc2ccccc2c1=O	none (no result: bIAP inh, bIAP act)
COc1cc(/C=N\NC(=O)c2cccnc2)ccc1OC(=O)c1ccccc1Cl	none (no result: bIAP inh, bIAP act)
O=C(Nc1ccc(Br)cc1)Nc1ccccc1Cl	mIAP activ 2 (no result: bIAP inh, bIAP act)
COc1ccc(-c2nc(-c3ccccn3)no2)cc1	none
COc1cccc(NC(=O)Nc2cc(Cl)ccc2C)c1	mIAP activ 2.2
COc1cc(C)c2c(c1C=O)Oc1c(c(C)c(O)c3c1C(O)OC3=O)OC2=O (stereo unspecified)	mIAP inh 54
CCOc1ccccc1NC(=O)NCCc1c[nH]c2ccccc12	none (no result: bIAP inh, bIAP act)
O=C(N/N=C/c1ccc(OC(=O)c2ccccc2Cl)cc1)c1ccccn1	none (no result: bIAP inh, bIAP act)
O=C(NNC(=O)c1nn(-c2ccc(F)cc2)ccc1=O)c1ccc(Cl)cc1	none (no result: bIAP inh, bIAP act)
CCc1ccc(N=Nc2ccc(O)c3[nH]cnc23)cc1	mIAP inh 40.1 (no result: bIAP inh, bIAP act)
O=C(NCC1CCN(c2ccc(S(=O)(=O)N3CCOCC3)cc2)CC1)Nc1ccccc1	mIAP activ 2.11 (no result: bIAP inh, bIAP act)
CCOC(=O)/C(=N/Nc1ccccc1)c1csc(Nc2ccccc2)n1	none
CCOC(=O)C1Nc2ccc(C(=O)O)cc2C2C=CCC12 (stereo unspecified)	none (no result: bIAP inh, bIAP act)
COc1ccccc1OCC(=O)NNC(=O)CCCC(=O)NNC(=O)COc1ccccc1OC	none (no result: bIAP inh, bIAP act)
CC(=O)Nc1ccc(C2=NN(c3ccccc3)C(c3cccs3)C2)cc1 (stereo unspecified)	mIAP activ 2.3
CC(=O)c1ccc(OCc2ccc(Oc3c(Cl)cccc3[N+](=O)[O-])cc2)cc1	hIAP activ 3.04
Cc1ccc(CSCc2nc3ccccc3[nH]2)cc1	bIAP act 2.3 (no result: hIAP activ, hIAP inh, mIAP inh, mIAP activ)
Cc1cc(C)c(NC(=O)c2ccc(CN3CCc4ccccc4C3)cc2)c(C)c1	bIAP act 2.1
COc1cccc(OCCNC(=O)Nc2cc(F)c(F)cc2Cl)c1	mIAP activ 2.33
CN(C)c1ccc(N=Nc2ccccc2C(=O)OCC(=O)NCC2CCCCC2)cc1	none
C#Cc1ccc([C@H]2C=C(C(=O)NC3CC3)O[C@@H](OCC)[C@@H]2CCCO)cc1	none
S=c1[nH]nc(-c2cc(-c3ccccc3)n[nH]2)n1/N=C/c1c(Cl)cccc1Cl	none (no result: bIAP inh, bIAP act)
CC(C)(C)c1ccc(NC(=O)Nc2ccc(OCC(=O)N3CCOCC3)cc2)cc1	mIAP activ 2.1
Cc1cc(C)nc(/N=C(\N)Nc2ccc(-c3ccccc3)cc2)n1	bIAP act 3.7
Cn1c(N2CCN(C(c3ccccc3)c3ccccc3)CC2)nc2ccccc21	none (no result: bIAP inh, bIAP act)
Cn1c(/C=N/Nc2nc3ccccc3[nH]2)nc2ccccc21	mIAP inh 41.8
Cc1ccc(S(=O)(=O)c2cc(C)cc(S(=O)(=O)Nc3ccc(C(=O)O)cc3)c2C)cc1	none (no result: bIAP inh, bIAP act)
COc1ccccc1NS(=O)(=O)c1cn(C)cn1	none (no result: bIAP inh, bIAP act)
Cc1ccc2nc(N3C(=O)C(O)=C(C(=O)c4ccc(C)o4)C3c3ccco3)sc2c1 (stereo unspecified)	mIAP inh 49.9 (no result: bIAP inh, bIAP act)
Cc1ccc(NC(=S)NC2CC3CCCC(C2)N3Cc2cccs2)cc1 (stereo unspecified)	mIAP activ 4.18, bIAP act 2
CCCN(CCC)C(=O)CSc1nc2n[nH]c(C)c2c(=N)n1-c1ccc(OCC)cc1	bIAP act 2.1
Clc1ccc(-n2nnc(-c3cccnc3Cl)n2)cc1Cl	mIAP inh 49.2
O=C(CSc1nc2c(c(=O)n1-c1ccccc1)SCC2)N1CCN(c2ccccc2)CC1	none
Cc1cccc(NC(=S)NCCC(c2ccccc2)c2ccccc2)c1	mIAP activ 7.6
O=C(Nc1cccc(Cl)c1)N1CCN(C2c3ccccc3-c3ccccc32)CC1	mIAP activ 2.1 (no result: bIAP inh, bIAP act)
Cc1nn(C)cc1/C=N\NC(=O)c1ccc2c(c1)c(C)c(C)n2Cc1ccccc1	mIAP activ 2.3, bIAP act 8.3
Cc1nc(-c2cccc(NC(=O)c3cccc(S(=O)(=O)N4CCCC4)c3)c2)cs1	none (no result: bIAP inh, bIAP act)
Cc1cccc(OCC(=O)N2CCc3ccccc3C2)c1	none (no result: bIAP inh, bIAP act)
CN(CC1COc2ccccc2O1)C(=O)CSc1ncccn1 (stereo unspecified)	none (no result: bIAP inh, bIAP act)
Cc1oc2ccc(O)cc2c1C(=O)c1ccc([N+](=O)[O-])cc1	none
O=C(Nc1ccc(S(=O)(=O)Nc2ncccn2)cc1)C1=COCCO1	none (no result: bIAP inh, bIAP act)
CC(COc1ccccc1Cc1ccccc1)N1CCCCC1 (stereo unspecified)	hIAP inh 40.3 (no result: bIAP inh, bIAP act)
CCOC(=O)c1ccc(NC(=S)NCCc2ccccc2F)cc1	mIAP activ 2.2
CCC(=O)Nc1cccc(C2=NN(c3ccccc3)C(c3ccc(OC)cc3)C2)c1 (stereo unspecified)	mIAP activ 2.7 (no result: bIAP inh, bIAP act)
Cc1cccc(NC2=NC3(CCCCC3)N=C(N)N2)c1C	bIAP act 2.7
Cc1cc(C)nc(SCC(N)=O)n1	none (no result: bIAP inh, bIAP act)
CC(C(=O)Nc1ncn[nH]1)N1C(=O)c2ccccc2C1=O (stereo unspecified)	none
C#CCOCCOCCOCCNc1nc(N2CCN(C(=O)C(Cc3cc4ccccc4[nH]3)n3cc(C(N)C(C)CC)nn3)CC2)nc(N2CCN(C(=O)C(Cc3cc4ccccc4[nH]3)n3cc(C(N)C(C)CC)nn3)CC2)n1 (stereo unspecified)	bIAP act 3.9
Cc1cc(NC(=O)Nc2cccc(Cl)c2)n(-c2ccccn2)n1	none (no result: bIAP inh, bIAP act)
COc1cccc(NC(=O)Nc2ccc(Cc3ccncc3)cc2)c1	mIAP activ 4.57
CCOC(=O)[C@H]1[C@H]2COc3ccccc3[C@@H]2N2C(=O)c3ccccc3NC(=O)[C@@]12C	none (no result: bIAP inh, bIAP act)
